According to ChEMBL document CHEMBL4118192, “BET bromodomain ligands: Probing the WPF shelf to improve BRD4 bromodomain affinity and metabolic stability” (Bioorg Med Chem, 2018):

What was measured:
[1] = target: T1, Bromodomain-containing protein 4 (Homo sapiens, UniProt O60885); assay: Inhibition of recombinant His6-tagged human BRD4 bromodomain 1 expressed in Escherichia coli BL21(DE3)-R3-pRARE2 cells preincubated for 30 mins followed by H4KAc4 peptide substrate addition measured after 30 mins by AlphaScreen assay
[2] = Apparent half life in human liver microsomes at 3 uM; format: ADME, microsome; settings: read-out: t1/2(app)
[3] = Intrinsic clearance in human liver microsomes at 3 uM; format: ADME, microsome; settings: read-out: CLH
A498 = assay: Growth inhibition of human A498 cells after 48 hrs by SRB assay; format: functional; settings: A498, 48 h
Method in brief: (§1)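 In-house assay. Cells were seeded into 96-well plates at a density for exponential growth and treated with a concentration range for 48 h. They were then fixed in 10% (w/v) TCA and stained with sulforhodamine B. The 50% growth-inhibitory concentration relative to control cells was calculated as the mean of three repeats ± standard deviation.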

HT-29 = assay: Growth inhibition of human HT-29 cells after 48 hrs by SRB assay; format: functional; settings: HT-29, 48 h; method in brief: as §1
MCF7 = assay: Growth inhibition of human MCF7 cells after 48 hrs by SRB assay; format: functional; settings: MCF7, 48 h; method in brief: as §1
[4] = target: T1, Bromodomain-containing protein 4; assay: Binding affinity to His6-tagged human BRD4 bromodomain 1 expressed in Escherichia coli BL21(DE3)-R3-pRARE2 cells by isothermal titration calorimetric method
[5] = target: ATPase family AAA domain-containing protein 2B (Homo sapiens) (UniProt Q9ULI0); assay: Inhibition of human partial length ATAD2B (Q955 to R1082 residues) expressed in bacterial expression system assessed as residual activity at 1 uM by BROMOscan assay relative to control
[6] = target: Bromodomain-containing protein 2 (Homo sapiens) (UniProt P25440); assay: Inhibition of human partial length BRD2 bromodomain 1 (K71 to N194 residues) expressed in bacterial expression system assessed as residual activity at 1 uM by BROMOscan assay relative to control
[7] = target: Bromodomain-containing protein 3 (Homo sapiens) (UniProt Q15059); assay: Inhibition of human partial length BRD3 bromodomain 1 (P24 to E144 residues) expressed in bacterial expression system assessed as residual activity at 1 uM by BROMOscan assay relative to control
[8] = target: T1, Bromodomain-containing protein 4; assay: Inhibition of human partial length BRD4 bromodomain 1 (N44 to E168 residues) expressed in bacterial expression system assessed as residual activity at 1 uM by BROMOscan assay relative to control
[9] = target: T1, Bromodomain-containing protein 4; assay: Inhibition of human partial length BRD4 bromodomain 2 (K333 to E460 residues) expressed in bacterial expression system assessed as residual activity at 1 uM by BROMOscan assay relative to control
[10] = target: Bromodomain-containing protein 9 (Homo sapiens) (UniProt Q9H8M2); assay: Inhibition of human partial length BRD9 (R130 to V259 residues) expressed in bacterial expression system assessed as residual activity at 1 uM by BROMOscan assay relative to control
[11] = target: Bromodomain testis-specific protein (Homo sapiens) (UniProt Q58F21); assay: Inhibition of human partial length BRDT bromodomain 1 (N21 to E137 residues) expressed in bacterial expression system assessed as residual activity at 1 uM by BROMOscan assay relative to control
Peregrin (Homo sapiens) = Peregrin (Homo sapiens) (UniProt P55201); assay: Inhibition of human partial length BRPF1 (E627 to G740 residues) expressed in bacterial expression system assessed as residual activity at 1 uM by BROMOscan assay relative to control
[12] = target: CREB-binding protein (Homo sapiens) (UniProt Q92793); assay: Inhibition of human partial length CREBBP (R1081 to G1197 residues) expressed in bacterial expression system assessed as residual activity at 1 uM by BROMOscan assay relative to control
[13] = target: Histone acetyltransferase KAT2B (Homo sapiens) (UniProt Q92831); assay: Inhibition of human partial length PCAF (G715 to D831 residues) expressed in bacterial expression system assessed as residual activity at 1 uM by BROMOscan assay relative to control
Sequence of Histone acetyltransferase KAT2B (Homo sapiens) (Q92831 whole entry, looked up, the tested form may be a part): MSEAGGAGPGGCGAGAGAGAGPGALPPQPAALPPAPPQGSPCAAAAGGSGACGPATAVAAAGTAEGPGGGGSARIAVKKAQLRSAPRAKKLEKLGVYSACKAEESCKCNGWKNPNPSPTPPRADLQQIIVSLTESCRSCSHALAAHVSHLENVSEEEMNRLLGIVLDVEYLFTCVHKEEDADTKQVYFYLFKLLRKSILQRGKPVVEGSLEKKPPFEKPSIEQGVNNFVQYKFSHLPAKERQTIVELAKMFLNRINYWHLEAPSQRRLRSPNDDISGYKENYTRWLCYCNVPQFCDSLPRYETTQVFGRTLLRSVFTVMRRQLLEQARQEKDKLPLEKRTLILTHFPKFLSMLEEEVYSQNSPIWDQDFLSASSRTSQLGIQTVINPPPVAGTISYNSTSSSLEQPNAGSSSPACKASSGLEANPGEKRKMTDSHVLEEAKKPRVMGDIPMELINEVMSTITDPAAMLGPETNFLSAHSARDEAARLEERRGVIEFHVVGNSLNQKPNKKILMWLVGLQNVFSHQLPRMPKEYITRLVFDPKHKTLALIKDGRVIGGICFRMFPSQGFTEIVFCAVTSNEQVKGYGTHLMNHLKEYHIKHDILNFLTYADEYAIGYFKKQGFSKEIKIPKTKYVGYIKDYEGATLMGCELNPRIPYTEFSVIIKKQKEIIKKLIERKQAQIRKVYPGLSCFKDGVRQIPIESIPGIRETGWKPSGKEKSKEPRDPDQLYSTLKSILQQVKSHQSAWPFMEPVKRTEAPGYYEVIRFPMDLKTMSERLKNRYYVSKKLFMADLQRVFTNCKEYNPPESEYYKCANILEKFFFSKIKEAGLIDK

[14] = target: SWI/SNF-related matrix-associated actin-dependent regulator of chromatin subfamily A member 4 (Homo sapiens) (UniProt P51532); assay: Inhibition of human partial length SMARCA4 (A1448 to S1575 residues) expressed in bacterial expression system assessed as residual activity at 1 uM by BROMOscan assay relative to control
Sequence of SWI/SNF-related matrix-associated actin-dependent regulator of chromatin subfamily A member 4 (Homo sapiens) (P51532 whole entry, the tested form may be a part): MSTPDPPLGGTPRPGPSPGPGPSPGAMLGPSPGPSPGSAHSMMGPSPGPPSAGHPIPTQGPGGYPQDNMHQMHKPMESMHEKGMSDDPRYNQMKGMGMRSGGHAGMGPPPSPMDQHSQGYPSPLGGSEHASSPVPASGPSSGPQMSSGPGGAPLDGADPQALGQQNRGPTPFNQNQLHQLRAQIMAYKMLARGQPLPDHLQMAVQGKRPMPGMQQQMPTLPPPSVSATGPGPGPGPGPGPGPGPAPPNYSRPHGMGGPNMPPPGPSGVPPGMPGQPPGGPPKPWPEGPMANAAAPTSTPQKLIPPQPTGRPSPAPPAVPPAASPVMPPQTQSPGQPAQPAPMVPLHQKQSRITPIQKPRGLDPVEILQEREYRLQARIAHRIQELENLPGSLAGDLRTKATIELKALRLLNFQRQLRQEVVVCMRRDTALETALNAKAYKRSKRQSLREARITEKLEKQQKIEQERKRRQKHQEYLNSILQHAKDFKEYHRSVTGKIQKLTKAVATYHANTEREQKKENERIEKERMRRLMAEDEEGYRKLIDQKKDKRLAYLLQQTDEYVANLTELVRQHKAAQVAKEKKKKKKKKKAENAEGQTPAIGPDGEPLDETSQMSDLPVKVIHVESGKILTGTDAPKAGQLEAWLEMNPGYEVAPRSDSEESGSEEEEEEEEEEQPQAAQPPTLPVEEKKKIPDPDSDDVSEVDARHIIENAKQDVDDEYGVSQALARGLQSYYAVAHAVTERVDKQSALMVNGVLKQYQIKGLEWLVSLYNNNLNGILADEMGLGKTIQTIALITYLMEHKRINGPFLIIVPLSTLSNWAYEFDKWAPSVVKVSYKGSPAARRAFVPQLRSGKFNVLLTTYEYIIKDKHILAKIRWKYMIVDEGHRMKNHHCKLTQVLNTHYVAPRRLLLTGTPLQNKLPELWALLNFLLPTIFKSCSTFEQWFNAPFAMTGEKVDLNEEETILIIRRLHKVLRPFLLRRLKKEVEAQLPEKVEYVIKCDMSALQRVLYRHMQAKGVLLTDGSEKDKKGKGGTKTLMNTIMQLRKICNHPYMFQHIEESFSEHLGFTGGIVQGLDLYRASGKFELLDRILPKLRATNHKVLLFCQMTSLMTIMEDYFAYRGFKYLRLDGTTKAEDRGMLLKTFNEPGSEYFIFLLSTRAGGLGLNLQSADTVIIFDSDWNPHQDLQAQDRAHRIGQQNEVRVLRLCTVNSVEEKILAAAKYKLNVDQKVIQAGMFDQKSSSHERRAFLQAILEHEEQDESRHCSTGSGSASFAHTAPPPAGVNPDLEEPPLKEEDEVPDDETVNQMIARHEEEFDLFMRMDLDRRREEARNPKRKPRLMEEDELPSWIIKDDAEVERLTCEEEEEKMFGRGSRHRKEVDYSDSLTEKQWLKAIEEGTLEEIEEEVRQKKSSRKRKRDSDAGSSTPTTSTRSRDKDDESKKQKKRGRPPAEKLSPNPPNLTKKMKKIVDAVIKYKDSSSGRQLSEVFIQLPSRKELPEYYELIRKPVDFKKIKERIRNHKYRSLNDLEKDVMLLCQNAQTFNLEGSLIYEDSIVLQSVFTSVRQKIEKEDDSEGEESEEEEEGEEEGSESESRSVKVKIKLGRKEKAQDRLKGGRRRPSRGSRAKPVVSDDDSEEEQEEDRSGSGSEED

[15] = target: Bromodomain and WD repeat-containing protein 1 (Homo sapiens) (UniProt Q9NSI6); assay: Inhibition of human partial length WDR9 bromodomain 2 (A1310 to E1430 residues) expressed in bacterial expression system assessed as residual activity at 1 uM by BROMOscan assay relative to control
Sequence of Bromodomain and WD repeat-containing protein 1 (Homo sapiens) (Q9NSI6 whole entry, the tested form may be a part): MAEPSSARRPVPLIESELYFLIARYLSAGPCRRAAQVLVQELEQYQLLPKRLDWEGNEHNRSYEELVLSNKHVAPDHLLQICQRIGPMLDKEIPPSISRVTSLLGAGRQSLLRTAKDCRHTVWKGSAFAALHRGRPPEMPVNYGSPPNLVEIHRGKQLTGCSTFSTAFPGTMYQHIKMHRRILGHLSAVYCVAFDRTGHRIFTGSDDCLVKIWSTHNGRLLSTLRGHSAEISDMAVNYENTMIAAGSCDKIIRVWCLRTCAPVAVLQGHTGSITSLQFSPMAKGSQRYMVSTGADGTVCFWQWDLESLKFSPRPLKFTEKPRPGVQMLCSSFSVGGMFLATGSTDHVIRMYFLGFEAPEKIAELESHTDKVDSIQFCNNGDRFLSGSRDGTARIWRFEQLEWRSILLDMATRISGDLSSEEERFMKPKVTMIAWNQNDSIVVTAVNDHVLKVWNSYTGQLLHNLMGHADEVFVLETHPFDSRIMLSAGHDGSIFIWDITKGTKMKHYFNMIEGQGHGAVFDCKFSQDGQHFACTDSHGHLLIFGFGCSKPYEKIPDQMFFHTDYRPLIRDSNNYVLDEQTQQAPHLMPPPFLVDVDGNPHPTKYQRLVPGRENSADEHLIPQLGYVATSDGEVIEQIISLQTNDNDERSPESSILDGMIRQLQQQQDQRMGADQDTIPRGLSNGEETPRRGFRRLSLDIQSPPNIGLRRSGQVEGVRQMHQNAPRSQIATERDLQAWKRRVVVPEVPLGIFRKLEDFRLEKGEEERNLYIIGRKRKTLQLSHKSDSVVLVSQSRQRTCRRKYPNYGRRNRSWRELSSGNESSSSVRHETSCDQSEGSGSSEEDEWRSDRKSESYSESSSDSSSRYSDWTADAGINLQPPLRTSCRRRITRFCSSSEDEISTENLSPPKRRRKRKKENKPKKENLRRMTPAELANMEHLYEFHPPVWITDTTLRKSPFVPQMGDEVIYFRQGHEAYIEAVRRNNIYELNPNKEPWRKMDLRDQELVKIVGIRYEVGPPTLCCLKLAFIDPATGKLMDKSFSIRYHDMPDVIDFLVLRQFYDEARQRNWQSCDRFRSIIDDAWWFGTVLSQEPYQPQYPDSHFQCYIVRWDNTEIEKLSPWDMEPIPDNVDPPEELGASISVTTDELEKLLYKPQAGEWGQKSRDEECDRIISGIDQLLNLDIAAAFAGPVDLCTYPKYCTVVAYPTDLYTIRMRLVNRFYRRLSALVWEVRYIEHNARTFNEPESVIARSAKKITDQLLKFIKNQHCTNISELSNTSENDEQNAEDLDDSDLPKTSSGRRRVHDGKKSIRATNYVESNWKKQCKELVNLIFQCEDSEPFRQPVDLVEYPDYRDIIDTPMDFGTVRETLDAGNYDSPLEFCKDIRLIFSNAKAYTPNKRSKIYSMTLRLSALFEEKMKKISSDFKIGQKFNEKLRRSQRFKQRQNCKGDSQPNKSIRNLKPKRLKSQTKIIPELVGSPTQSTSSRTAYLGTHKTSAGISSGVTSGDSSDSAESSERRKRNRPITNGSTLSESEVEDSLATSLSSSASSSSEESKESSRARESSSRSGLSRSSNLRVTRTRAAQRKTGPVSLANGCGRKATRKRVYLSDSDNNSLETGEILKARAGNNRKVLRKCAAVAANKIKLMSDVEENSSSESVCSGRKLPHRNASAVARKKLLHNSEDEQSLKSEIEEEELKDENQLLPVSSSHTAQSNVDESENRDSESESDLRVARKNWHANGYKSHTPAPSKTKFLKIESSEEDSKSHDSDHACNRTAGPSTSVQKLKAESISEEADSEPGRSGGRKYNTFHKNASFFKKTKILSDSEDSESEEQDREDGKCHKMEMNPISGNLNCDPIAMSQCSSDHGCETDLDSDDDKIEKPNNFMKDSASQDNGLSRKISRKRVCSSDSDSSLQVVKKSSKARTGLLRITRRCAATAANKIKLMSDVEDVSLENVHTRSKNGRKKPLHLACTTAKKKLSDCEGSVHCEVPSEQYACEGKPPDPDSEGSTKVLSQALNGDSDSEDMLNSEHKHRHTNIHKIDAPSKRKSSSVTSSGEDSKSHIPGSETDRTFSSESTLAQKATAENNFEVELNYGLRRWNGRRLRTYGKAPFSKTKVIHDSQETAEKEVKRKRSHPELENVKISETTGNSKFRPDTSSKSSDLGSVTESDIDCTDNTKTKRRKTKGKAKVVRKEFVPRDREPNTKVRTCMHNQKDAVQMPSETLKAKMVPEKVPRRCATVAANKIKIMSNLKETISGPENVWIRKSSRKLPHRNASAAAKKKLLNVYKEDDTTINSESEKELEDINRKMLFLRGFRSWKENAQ

Compound	IC50 ([1]; read-out: IC50) [nM]	IC50 ([1]; read-out: pIC50 (converted)) [nM]	other results
COc1cccc(C(O)c2cc(O)cc(-c3c(C)noc3C)c2)c1 (stereo not given)	478	479	
COc1ccc(C(O)c2cc(O)cc(-c3c(C)noc3C)c2)cc1 (stereo not given)	585	589	
Cc1noc(C)c1-c1cc(O)cc(C(O)c2ccccc2F)c1 (stereo not given)	1420	1410	
Cc1noc(C)c1-c1cc(O)cc(CNCc2ccccc2)c1	2250	2240	
Cc1noc(C)c1-c1cc(O)cc(CN2CCCCC2)c1	4280	4270	
Cc1noc(C)c1-c1cc(O)cc(C(O)c2cccc(F)c2)c1 (stereo not given)	793	794	
Cc1noc(C)c1-c1cc(O)cc(CN2CCN(C)CC2)c1	1230	1230	
Cc1noc(C)c1-c1cc(O)cc(C(O)c2ccccn2)c1 (stereo not given)	4680	4680	
Cc1noc(C)c1-c1cc(O)cc(C(=O)N2CCOCC2)c1	3800	3800	
Cc1noc(C)c1-c1cc(O)cc(C(O)C2CCCCC2)c1 (stereo not given)	166	166	
Cc1noc(C)c1-c1cc(O)cc(C(O)c2ccc(Cl)c(Cl)c2)c1 (stereo not given)	945	955	
Cc1noc(C)c1-c1cc(O)cc(C(O)c2ccc(F)cc2)c1 (stereo not given)	842	851	
Cc1noc(C)c1-c1cc(O)cc(CN2CCCC2)c1	3270	3240	
Cc1noc(C)c1-c1cc(O)cc(C(O)c2ccc(Cl)cc2)c1 (stereo not given)	631	631	
Cc1ccc(C(O)c2cc(O)cc(-c3c(C)noc3C)c2)cc1 (stereo not given)	296	295	
COc1ccccc1C(O)c1cc(O)cc(-c2c(C)noc2C)c1 (stereo not given)	270	269	
Cc1noc(C)c1-c1cc(O)cc(C(O)C2CC2)c1 (stereo not given)	377	380	
Cc1noc(C)c1-c1cc(O)cc(C(O)c2ccc(Cl)cn2)c1 (stereo not given)	495	490	
Cc1noc(C)c1-c1cc(O)cc(CN2CCOCC2)c1	956	955	
Cc1noc(C)c1-c1cc(O)cc(Cc2ccccc2)c1	1100	1100	
Cc1noc(C)c1-c1cc(O)cc(C(=O)N2CCNCC2)c1	722	724	
Cc1noc(C)c1-c1cc(O)cc(C(O)c2cccnc2)c1 (stereo not given)	166	166	half-life at 3 µM [2]: 388 min; microsomal CLint at 3 µM [3]: 3.57 µL/min/mg; GI50 (A498): 4880 nM; GI50 (HT-29): 4400 nM; GI50 (MCF7): 1400 nM; Kd [4]: 247 nM; Activity [5]: 98%; Activity [6]: 1.8%; Activity [7]: 1.5%; Activity [8]: 4.6%; Activity [9]: 1.1%; Activity [10]: 100%; Activity [11]: 11%; Activity (Peregrin (Homo sapiens)): 100%; Activity [12]: 29%; Activity [13]: 100%; Activity [14]: 100%; Activity [15]: 100%
COc1ccc2c(c1)[C@]13CCCC[C@@H]1[C@H](C2)N(C)CC3 [DEXTROMETHORPHAN]			half-life at 3 µM [2]: 54.5 min; microsomal CLint at 3 µM [3]: 25.4 µL/min/mg
Cc1noc(C)c1-c1cc(O)cc(CN2CCC(F)(F)CC2)c1	235	234	half-life at 3 µM [2]: 27 min; microsomal CLint at 3 µM [3]: 51.4 µL/min/mg
Cc1noc(C)c1-c1cc(O)cc(C(O)c2ccncc2)c1 (stereo not given)	303	302	
